Key:
5637 [1] = assay: Cytotoxic activity against human 5637 cell line at 20 uM expressed as percent growth value; type: functional
Outline: (§1)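 Cells in RPMI-1640 with 10% FCS were seeded (1000 cells/well; KYSE-510 500, LCLC-103H 250), then exposed 24 h later for 96 h. Read-out was crystal violet staining of glutaraldehyde-fixed cells at OD 570 nm. Growth (%) = (OD treated − OD at drug addition)/(OD control − OD at drug addition) × 100.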

5637 [2] = assay: Growth inhibition against human 5637 cell lines; type: functional, cell-based
Outline: (§2)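 Cells were grown in RPMI-1640 with 2 g/L NaHCO3 and 10% FCS at 37 °C in 5% CO2, seeded at 1000 cells/well, and dosed 24 h later at five geometric dilutions for 96 h of continuous exposure. Cells were then glutaraldehyde-fixed and stained with crystal violet, with OD read at 570 nm. IC50 was taken from the dose–response data.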

DAN-G = assay: Growth inhibition against human DAN-G cell lines; type: functional, cell-based; outline: as §2
KYSE-70 cell line [3] = assay: Growth inhibition against human KYSE-70 cell lines; type: functional, cell-based; outline: as §2
KYSE-70 cell line [4] = assay: Cytotoxic activity against human KYSE-70 cell line at 20 uM expressed as percent growth value; type: functional; outline: as §1
MCF7 = assay: Growth inhibition against human MCF-7 cell lines; type: functional, cell-based
Outline: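 MCF-7 was cultured in RPMI-1640 with 2 g/L NaHCO3, 10% FCS, 1 mM pyruvate, MEM salts and amino acids. Plating was 1000 cells/well, then after 24 h, 96 h of continuous exposure at five geometric dilutions. Crystal violet staining of glutaraldehyde-fixed cells was read at 570 nm, and IC50 was derived from the dose–response data.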

LCLC-103H cell line [5] = assay: Growth inhibition against human LCLC-103H cell lines; type: functional, cell-based
Outline: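 LCLC-103H cells were grown in RPMI-1640 with 2 g/L NaHCO3 and 10% FCS (5% CO2, 37 °C) and plated at 250 cells/well. After 24 h, five geometric dilutions were applied continuously for 96 h. Fixation was with glutaraldehyde, followed by crystal violet staining and OD at 570 nm. IC50 came from the dose–response curves.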

RT-4 = assay: Growth inhibition against human RT-4 cell lines; type: functional, cell-based; outline: as §2
SISO [6] = assay: Cytotoxic activity against human SISO cell line at 20 uM; type: functional; outline: as §1
SISO [7] = assay: Growth inhibition against human SISO cell lines; type: functional, cell-based; outline: as §2
KYSE-510 = assay: Cytotoxic activity against human KYSE-510 cell line at 20 uM expressed as percent growth value; type: functional; outline: as §1
LCLC-103H cell line [8] = assay: Cytotoxic activity against human LCLC-103H cell line at 20 uM expressed as percent growth value; type: functional; outline: as §1
RT-112 = assay: Growth inhibition against human RT-112 cell lines; type: functional, cell-based; outline: as §2
TERT-RPE1 = assay: Compound was tested for growth inhibition against human h-TERTRPE1 cell lines; type: functional, cell-based
Outline: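 The noncancerous hTERT-immortalized epithelial line h-TERT-RPE1 was grown in DMEM/F-12 with 2 g/L NaHCO3 and 10% FCS (37 °C, 5% CO2) and seeded at 1000 cells/well. Substance was added 24 h later at five geometric dilutions for 96 h continuously. The read-out was crystal violet staining after glutaraldehyde fixation, OD 570 nm, with IC50 from dose–response.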

YAPC = assay: Compound was tested for growth inhibition against human YAPC cell lines; type: functional, cell-based; outline: as §2
KYSE-520 cell line = assay: Growth inhibition against human KYSE-520 cell lines; type: functional, cell-based; outline: as §2
KYSE-510 (human) = assay: Growth inhibition against human KYSE-510 cell lines

Compound	IC50 (MCF7; Homo sapiens, MCF7) [nM]	Activity 5637 [1]	IC50 (5637 [2]; Homo sapiens) [nM]	IC50 (DAN-G; Homo sapiens, DAN-G) [nM]	IC50 (KYSE-70 cell line [3]; Homo sapiens, KYSE-70) [nM]	Activity (KYSE-70 cell line [4])	IC50 (LCLC-103H cell line [5]; Homo sapiens, LCLC-103H) [nM]	IC50 (RT-4; Homo sapiens, RT-4) [nM]	Activity (SISO [6])	IC50 (SISO [7]; Homo sapiens, SISO) [nM]	Activity (KYSE-510)	Activity (LCLC-103H cell line [8])	IC50 (RT-112; Homo sapiens, RT-112) [nM]	IC50 (TERT-RPE1; Homo sapiens, RPE-1) [nM]	IC50 (YAPC; Homo sapiens, YAPC) [nM]	IC50 (KYSE-520 cell line; Homo sapiens, KYSE-520) [nM]	IC50 (KYSE-510 (human); Homo sapiens, KYSE-510) [nM]	other results
N#C/C(=C\c1ccco1)c1nc2ccccc2[nH]1	–	86.1	–	–	–	56.6	–	–	106.1	–	–	–	–	–	–	–	–	–
Cc1ccc(/C=C(\C#N)c2nc3ccccc3[nH]2)s1	–	47.8	20000	> 20000	–	–	2110	> 20000	64.5	> 20000	–	5.9	–	–	–	–	–	–
N#C/C(=C\c1cccc([N+](=O)[O-])c1)c1n[nH]c(-c2ccccc2)n1	–	–	–	–	–	–	–	–	85.5	–	108	56.4	–	–	–	–	–	–
Cc1n[nH]c(/C(C#N)=C/c2cccc([N+](=O)[O-])c2)n1	–	–	–	–	–	–	–	–	98.1	–	94.1	68.8	–	–	–	–	–	–
N#C/C(=C\c1ccc(OC(F)(F)F)cc1)c1nc2ccccc2[nH]1	–	66	–	–	–	96.7	–	–	71.7	–	–	–	–	–	–	–	–	–
N#C/C(=C\c1ccc([N+](=O)[O-])cc1)c1nc2ccccc2[nH]1	–	73.9	–	–	–	88	–	–	99.2	–	–	–	–	–	–	–	–	–
N#C/C(=C\c1ccc([N+](=O)[O-])s1)c1n[nH]c(-c2ccccc2)n1	680	–	480	420	350	–	540	1030	-9.9	890	-21.7	-6.5	830	420	320	570	630	–
N#C/C(=C\c1ccc(Cl)s1)c1nc2ccccc2[nH]1	–	44.6	22400	> 20000	–	–	1970	> 20000	102.2	> 20000	–	13.4	–	–	–	–	–	–
N#C/C(=C\c1csc([N+](=O)[O-])c1)c1nc2ccccc2[nH]1	–	80	> 20000	> 20000	–	–	1420	> 20000	82.3	> 20000	–	8.6	–	> 5000	–	–	–	–
CN(C)c1ccc(/C=C(\C#N)c2nc3ccccc3[nH]2)cc1	–	61.1	–	–	–	124.4	–	–	95	–	–	–	–	–	–	–	–	–
COc1ccc(/C=C(\C#N)c2nc3ccccc3[nH]2)cc1	–	64.9	–	–	–	75.8	–	–	72.1	–	–	–	–	–	–	–	–	–
CISPLATIN	–	–	–	–	–	–	–	–	–	–	–	–	–	–	–	–	–	IC50 5637 [2]: 310 nM; IC50 (DAN-G; dan-g): 1390 nM; IC50 (KYSE-70 cell line [3]; kyse-70): 1490 nM; IC50 (MCF7; mcf7): 740 nM; IC50 (LCLC-103H cell line [5]; lclc-103h): 1630 nM; IC50 (RT-112; rt-112): 2140 nM; IC50 (RT-4; rt-4): 3700 nM; IC50 (SISO [7]; siso): 200 nM; IC50 (TERT-RPE1; tert-rpe1): 3040 nM; IC50 (YAPC; yapc): 6030 nM; IC50 (KYSE-520 cell line; kyse-520): 5070 nM; IC50 (KYSE-510 (human); kyse-510): 880 nM
N#C/C(=C\c1ccc(C#N)cc1)c1nc2ccccc2[nH]1	–	75.6	–	–	–	99.3	–	–	99.2	–	–	–	–	–	–	–	–	–

The next lines start with results.

IC50 (MCF7; Homo sapiens, MCF7) [nM]	Compound	Activity 5637 [1]	IC50 (5637 [2]; Homo sapiens) [nM]	IC50 (DAN-G; Homo sapiens, DAN-G) [nM]	IC50 (KYSE-70 cell line [3]; Homo sapiens, KYSE-70) [nM]	Activity (KYSE-70 cell line [4])	IC50 (LCLC-103H cell line [5]; Homo sapiens, LCLC-103H) [nM]	IC50 (RT-4; Homo sapiens, RT-4) [nM]	Activity (SISO [6])	IC50 (SISO [7]; Homo sapiens, SISO) [nM]	Activity (KYSE-510)	Activity (LCLC-103H cell line [8])	IC50 (RT-112; Homo sapiens, RT-112) [nM]	IC50 (TERT-RPE1; Homo sapiens, RPE-1) [nM]	IC50 (YAPC; Homo sapiens, YAPC) [nM]	IC50 (KYSE-520 cell line; Homo sapiens, KYSE-520) [nM]	IC50 (KYSE-510 (human); Homo sapiens, KYSE-510) [nM]	other results
11200	N#C/C(=C\c1cccs1)c1nc2ccccc2[nH]1	49.3	17800	15000	8780	30.8	2500	14600	82.4	25900	–	–	–	–	–	–	–	–
380	Cc1n[nH]c(/C(C#N)=C/c2ccc([N+](=O)[O-])s2)n1	–	220	570	440	–	330	900	-8.8	510	-21.3	-8.4	670	690	410	600	560	–
650	N#C/C(=C\c1ccc([N+](=O)[O-])o1)c1nc2ccccc2[nH]1	–	480	690	450	–	410	990	-8.2	330	-21.2	-8	690	600	570	620	750	–
160	N#C/C(=C\c1ccc([N+](=O)[O-])s1)c1nc2ccccc2[nH]1	–	150	320	160	–	170	270	18	310	20.5	-6.5	360	390	160	110	330	–
420	N#C/C(=C\c1ccc([N+](=O)[O-])s1)c1n[nH]c(Cc2ccccc2)n1	–	320	500	420	–	310	590	-8.7	780	-21.3	-8.4	650	510	360	290	530	–
610	N#C/C(=C\c1ccc([N+](=O)[O-])o1)c1n[nH]c(Cc2ccccc2)n1	–	400	490	400	–	290	1370	-8.1	370	-20.7	-7.3	750	420	450	750	620	–
2970	C/C(=C\c1ccc([N+](=O)[O-])s1)c1nc2ccccc2[nH]1	0.5	3650	3730	5110	2.4	440	4670	-1.3	3280	–	–	–	–	–	–	–	–
1470	Cc1n[nH]c(/C(C#N)=C/c2ccc([N+](=O)[O-])o2)n1	–	540	1000	660	–	350	1480	-8.7	270	-21.3	-8.4	1000	690	850	860	900	–
16400	N#C/C(=C\c1cccc([N+](=O)[O-])c1)c1nc2ccccc2[nH]1	14.4	15200	15800	22500	55.4	1130	7680	54.2	30900	–	–	–	–	–	–	–	–
1620	N#C/C(=C\c1ccc([N+](=O)[O-])o1)c1n[nH]c(-c2ccccc2)n1	–	1220	1520	1170	–	700	1850	-7.9	1200	-20.9	-8.4	1510	1160	1400	1620	1350	–
1490	CN(C)c1ccc(/C=C(\C#N)c2n[nH]c(Cc3ccccc3)n2)cc1	–	1380	4110	2530	–	1650	2500	1.2	3240	-1.01	-1.8	3690	–	3480	6260	3360	–
540	COc1cc([C@@H]2c3cc4c(cc3[C@@H](O[C@@H]3O[C@@H]5CO[C@@H](C)O[C@H]5[C@H](O)[C@H]3O)[C@H]3COC(=O)[C@H]23)OCO4)cc(OC)c1O [ETOPOSIDE]	–	530	380	790	–	–	1330	–	150	–	–	220	90	1320	410	700	–

— ChEMBL document CHEMBL1148342, “Synthesis, X-ray crystal structures, stabilities, and in vitro cytotoxic activities of new heteroarylacrylonitriles” (J Med Chem, 2004)
